Measurements reported in ChEMBL document CHEMBL4665666, “Discovery and characterization of trypanocidal cysteine protease inhibitors from the 'malaria box'” (Eur J Med Chem, 2019).

What was measured:
[1] = target: Rhodesain (Trypanosoma brucei rhodesiense) (UniProt Q95PM0); experiment: Inhibition of recombinant Trypanosoma brucei rhodesain expressed in Pichia pastoris at 0.5 uM using Z-FR-AMC as substrate and measured at 12 sec interval for 5 mins without preincubation by fluorimetric analysis relative to control
Rhodesain (Trypanosoma brucei rhodesiense), sequence (Q95PM0 1-450): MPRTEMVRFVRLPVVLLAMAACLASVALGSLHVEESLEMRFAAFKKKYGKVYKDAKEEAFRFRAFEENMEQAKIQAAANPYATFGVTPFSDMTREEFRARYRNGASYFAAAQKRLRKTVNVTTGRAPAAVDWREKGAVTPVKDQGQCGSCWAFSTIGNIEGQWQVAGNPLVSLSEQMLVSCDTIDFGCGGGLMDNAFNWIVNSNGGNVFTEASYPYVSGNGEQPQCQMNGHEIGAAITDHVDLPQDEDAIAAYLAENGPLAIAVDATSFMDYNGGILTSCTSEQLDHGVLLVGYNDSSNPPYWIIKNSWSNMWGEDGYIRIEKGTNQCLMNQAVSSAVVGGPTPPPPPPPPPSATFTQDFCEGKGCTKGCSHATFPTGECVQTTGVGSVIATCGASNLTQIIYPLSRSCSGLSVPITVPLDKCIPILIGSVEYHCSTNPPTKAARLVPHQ
Summary of the method: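 Recombinant rhodesain or cruzain (1 nM) in 0.1 M sodium acetate pH 5.5, 0.01% Triton X-100, 1 mM β-mercaptoethanol. Compound at a single concentration, either without or after 10 min enzyme pre-incubation. Z-FR-AMC 2.5 µM, read at 340/440 nm every 12 s for 5 min. Inhibition is relative to DMSO, with E-64 as positive control. Done in duplicate (primary screen) or triplicate.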

[2] = target: T1, cathepsin S (Homo sapiens, UniProt P25774); experiment: Inhibition of recombinant human cathepsin S expressed in Escherichia coli at 1 uM using Z-VVR-AMC as substrate and measured after 15 mins without preincubation by microplate reader based assay relative to control; details: probe Z-VVR-AMC
T1 sequence (P25774 whole entry): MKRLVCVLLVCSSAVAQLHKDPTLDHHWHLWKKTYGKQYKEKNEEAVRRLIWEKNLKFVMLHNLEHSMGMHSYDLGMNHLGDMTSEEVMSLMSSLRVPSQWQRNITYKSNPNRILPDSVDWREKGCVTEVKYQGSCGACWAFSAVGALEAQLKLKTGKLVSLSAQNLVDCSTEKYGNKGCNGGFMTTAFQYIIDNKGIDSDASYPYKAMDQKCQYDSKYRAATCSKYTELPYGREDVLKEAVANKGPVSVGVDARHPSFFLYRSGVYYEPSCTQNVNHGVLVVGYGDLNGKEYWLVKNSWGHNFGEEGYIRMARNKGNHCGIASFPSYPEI

[3] = target: T1, cathepsin S; experiment: Inhibition of recombinant human cathepsin S expressed in Escherichia coli at 1 uM using Z-VVR-AMC as substrate preincubated for 10 mins followed by substrate addition and measured after 15 mins by microplate reader based assay relative to control; details: probe Z-VVR-AMC, in the assay text read “preincubated for 5 mins” for “preincubated for 10 mins”, time 20 min
Summary of the method: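 Run with or without 5 min compound–enzyme pre-incubation. AMC fluorescence at 380/460 nm over 15 min. Inhibition relative to DMSO (2% final); E64 1 µM as positive control. Two independent experiments, each in triplicate.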

[4] = target: T2, cathepsin B (Rattus norvegicus, UniProt P00787); experiment: Inhibition of rat cathepsin B at 1 uM using Z-FR-AMC as substrate measured after 15 mins without preincubation by microplate reader based assay relative to control; details: probe Z-FR-AMC
T2 sequence (P00787 whole entry): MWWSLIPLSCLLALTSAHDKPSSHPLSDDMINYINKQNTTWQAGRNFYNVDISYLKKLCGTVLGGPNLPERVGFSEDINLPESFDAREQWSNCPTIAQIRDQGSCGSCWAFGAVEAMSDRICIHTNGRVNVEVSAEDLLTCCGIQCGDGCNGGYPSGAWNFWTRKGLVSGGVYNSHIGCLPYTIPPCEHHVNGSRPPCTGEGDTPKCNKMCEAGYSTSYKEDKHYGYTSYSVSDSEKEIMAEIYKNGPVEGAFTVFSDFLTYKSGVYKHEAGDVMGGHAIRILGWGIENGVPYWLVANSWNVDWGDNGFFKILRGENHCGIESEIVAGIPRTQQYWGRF

[5] = target: T2, cathepsin B; experiment: Inhibition of rat cathepsin B at 1 uM using Z-FR-AMC as substrate preincubated for 5 mins followed by substrate addition and measured after 15 mins by microplate reader based assay relative to control; details: probe Z-FR-AMC

SMILES: CC(C)C[C@H](NC(=O)[C@H]1O[C@@H]1C(=O)O)C(=O)NCCCCN=C(N)N [E-64]
- inhibition [1]: 36%
- inhibition at 0.25 h, 1 µM [2]: 99.9%
- inhibition at 0.25 h, 1 µM [3]: 99.9%
- inhibition at 0.25 h, 1 µM [4]: 99.1%
- inhibition at 0.25 h, 1 µM [5]: 100%
